# Tested on: Rattus norvegicus
# Test: Tmax in Sprague-Dawley rat at 10 mg/kg, po
# Type: ADME, organism-based
# Set-up: dose 10 mg/kg, route oral
# Conditions: in vivo
# Outline: (§1)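 Oral dose of 10 mg/kg in a 2% HPMC, 1% Tween 80 vehicle given to Sprague–Dawley rats; n = 3 animals.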
row,SMILES,Tmax [%]
1,CC(C)(C(=O)Nc1ccc(Cl)c(C(F)(F)F)c1)S(=O)(=O)c1ccc(Cl)cc1,1.7
2,Cn1nc(C(C)(C)C)cc1NC(=O)C(C)(C)S(=O)(=O)c1ccc(Cl)cc1,0.67

# Molecular target: T1, Cannabinoid receptor 1 (Homo sapiens, UniProt P21554)
# T1 sequence (P21554 whole entry): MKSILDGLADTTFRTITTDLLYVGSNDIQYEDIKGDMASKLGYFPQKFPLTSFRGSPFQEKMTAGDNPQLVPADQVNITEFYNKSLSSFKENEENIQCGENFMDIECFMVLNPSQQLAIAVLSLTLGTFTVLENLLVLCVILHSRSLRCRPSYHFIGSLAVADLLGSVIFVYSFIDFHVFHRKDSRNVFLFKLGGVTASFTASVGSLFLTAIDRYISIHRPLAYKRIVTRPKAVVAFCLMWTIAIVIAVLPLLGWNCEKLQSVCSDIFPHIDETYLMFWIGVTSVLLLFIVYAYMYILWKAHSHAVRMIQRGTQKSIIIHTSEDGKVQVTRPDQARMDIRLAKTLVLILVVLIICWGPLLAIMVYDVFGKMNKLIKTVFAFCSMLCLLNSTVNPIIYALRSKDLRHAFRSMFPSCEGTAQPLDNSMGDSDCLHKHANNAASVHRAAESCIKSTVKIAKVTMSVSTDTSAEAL
# Test: Agonist activity at human CB1 expressed in CHO cells receptor assessed as suppression of forskolin-stimulated cAMP accumulation relative to control
# Type: functional, cell-based
# Conditions: not given
# Outline: (§2)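 CHO cells expressing human CB1 or CB2. Read-out was suppression of forskolin-induced cAMP production in whole cells. Emax was taken as the maximum of the dose–response curve. Values are means of n = 2–20 independent measurements, derived by logistic fit.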
row,SMILES,Emax [%]
1,CC(C)(C(=O)Nc1ccc(Cl)c(C(F)(F)F)c1)S(=O)(=O)c1ccc(Cl)cc1,39
2,Cn1nc(C(C)(C)C)cc1NC(=O)C(C)(C)S(=O)(=O)c1ccc(Cl)cc1,12
3,CC(C)(C(=O)Nc1ccc(C(F)(F)F)cc1)S(=O)(=O)c1ccc(Cl)cc1,19
4,CC(C)(C(=O)Nc1cnc2ccccc2c1)S(=O)(=O)c1ccc(Cl)cc1,47
5,CC(C)(C(=O)Nc1ccc(Cl)c(-c2ccco2)c1)S(=O)(=O)c1ccc(Cl)cc1,98
6,CC(C)(C(=O)Nc1cnc2ccccc2c1)S(=O)(=O)c1ccc(F)cc1,19

# Molecular target: T2, Cannabinoid receptor 2 (Homo sapiens, UniProt P34972)
# T2 sequence (P34972 whole entry): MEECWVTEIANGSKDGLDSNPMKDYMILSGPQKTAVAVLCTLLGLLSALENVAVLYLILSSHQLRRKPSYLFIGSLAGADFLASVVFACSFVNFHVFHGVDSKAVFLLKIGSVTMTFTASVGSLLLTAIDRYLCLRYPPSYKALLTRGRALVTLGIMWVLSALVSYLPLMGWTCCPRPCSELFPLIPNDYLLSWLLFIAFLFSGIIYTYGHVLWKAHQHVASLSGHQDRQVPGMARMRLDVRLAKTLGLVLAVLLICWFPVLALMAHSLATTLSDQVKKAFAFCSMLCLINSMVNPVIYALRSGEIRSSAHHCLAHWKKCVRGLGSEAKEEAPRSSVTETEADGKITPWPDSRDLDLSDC
# Test: Agonist activity at human CB2 receptor expressed in SF9 cells assessed as inhibition of CP-55940-stimulated GTP binding relative to control
# Conditions: not given
# Outline: (§3)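 Sf9 insect-cell membranes co-expressing hCB1 or hCB2 with Gαi3 (Bmax 1.7 pmol/ml). Compound added in 50 mM Hepes/0.1% BSA to buffer with 10 mM MgCl2, 150 mM NaCl, GDP, 10 nM GTP-Europium and 0.0005% saponin. Final DMSO was 1%. Incubated 45 min at room temperature, then filtered, washed and read by fluorescence at 615 nm. 3 µM CP55940 set 100% efficacy. Logistic fit, n = 2–20.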
row,SMILES,Emax [%]
1,CC(C)(C(=O)Nc1ccc(Cl)c(C(F)(F)F)c1)S(=O)(=O)c1ccc(Cl)cc1,102
2,Cn1nc(C(C)(C)C)cc1NC(=O)C(C)(C)S(=O)(=O)c1ccc(Cl)cc1,104
3,CC(C)(C(=O)Nc1ccc(C(F)(F)F)cc1)S(=O)(=O)c1ccc(Cl)cc1,77
4,CC(C)(C(=O)Nc1cnc2ccccc2c1)S(=O)(=O)c1ccc(Cl)cc1,90
5,CC(C)(C(=O)Nc1ccc(Cl)c(-c2ccco2)c1)S(=O)(=O)c1ccc(Cl)cc1,101
6,CC(C)(C(=O)Nc1cnc2ccccc2c1)S(=O)(=O)c1ccc(F)cc1,102

# Molecular target: T2, Cannabinoid receptor 2
# Test: Agonist activity at human CB2 receptor expressed in SF9 cells assessed as inhibition of CP-55940-stimulated GTP binding
# Conditions: not given
# Outline: (§4)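 Sf9 membranes co-expressing hCB1 or hCB2 with Gαi3 (Bmax 1.7 pmol/ml). Europium-GTP (10 nM) binding in 50 mM Hepes, 0.1% BSA, 10 mM MgCl2, 150 mM NaCl, GDP, 0.0005% saponin, 1% DMSO. Compound tested from 0.01 nM upward. Incubated 45 min at room temperature, then filtered and washed; fluorescence read at 615 nm. 3 micromolar CP55940 defines 100% efficacy.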
row,SMILES,EC50 [nM]
1,CC(C)(C(=O)Nc1ccc(Cl)c(C(F)(F)F)c1)S(=O)(=O)c1ccc(Cl)cc1,20
2,Cn1nc(C(C)(C)C)cc1NC(=O)C(C)(C)S(=O)(=O)c1ccc(Cl)cc1,26
3,CC(C)(C(=O)Nc1ccc(C(F)(F)F)cc1)S(=O)(=O)c1ccc(Cl)cc1,115
4,CC(C)(C(=O)Nc1cnc2ccccc2c1)S(=O)(=O)c1ccc(Cl)cc1,57
5,CC(C)(C(=O)Nc1ccc(Cl)c(-c2ccco2)c1)S(=O)(=O)c1ccc(Cl)cc1,4
6,CC(C)(C(=O)Nc1cnc2ccccc2c1)S(=O)(=O)c1ccc(F)cc1,109

# Tested on: not listed separately
# Test: Half life in Sprague-Dawley rat at 0.5 mg/kg, iv
# Type: ADME, organism-based
# Set-up: dose 0.5 mg/kg, route intravenous
# Conditions: in vivo
# Outline: (§5)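 Single intravenous dose of 0.5 mg/kg given as a solution in DMSO to Sprague–Dawley rats; n = 2 animals.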
row,SMILES,half-life [min]
1,CC(C)(C(=O)Nc1ccc(Cl)c(C(F)(F)F)c1)S(=O)(=O)c1ccc(Cl)cc1,840
2,Cn1nc(C(C)(C)C)cc1NC(=O)C(C)(C)S(=O)(=O)c1ccc(Cl)cc1,114

# Tested on: not listed separately
# Test: Oral bioavailability in Sprague-Dawley rat at 10 mg/kg
# Type: ADME, organism-based
# Conditions: in vivo
# Outline: as §1
row,SMILES,bioavailability [%]
1,CC(C)(C(=O)Nc1ccc(Cl)c(C(F)(F)F)c1)S(=O)(=O)c1ccc(Cl)cc1,52
2,Cn1nc(C(C)(C)C)cc1NC(=O)C(C)(C)S(=O)(=O)c1ccc(Cl)cc1,43

# Molecular target: T1, Cannabinoid receptor 1
# Test: Agonist activity at human CB1 receptor expressed in CHO cells assessed as suppression of forskolin-stimulated cAMP accumulation
# Type: functional, cell-based
# Conditions: not given
# Outline: (§6)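 Forskolin-induced cAMP measured in CHO cells expressing human CB1 or CB2. EC50 from a logistic fit of the concentration–response curve. Emax taken as the maximum of the dose–response. Means of n = 2–20 independent measurements.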
row,SMILES,EC50 [nM]
1,CC(C)(C(=O)Nc1ccc(Cl)c(C(F)(F)F)c1)S(=O)(=O)c1ccc(Cl)cc1,> 2000
2,Cn1nc(C(C)(C)C)cc1NC(=O)C(C)(C)S(=O)(=O)c1ccc(Cl)cc1,> 2000
3,CC(C)(C(=O)Nc1ccc(C(F)(F)F)cc1)S(=O)(=O)c1ccc(Cl)cc1,> 1000
4,CC(C)(C(=O)Nc1cnc2ccccc2c1)S(=O)(=O)c1ccc(Cl)cc1,> 1000
5,CC(C)(C(=O)Nc1ccc(Cl)c(-c2ccco2)c1)S(=O)(=O)c1ccc(Cl)cc1,230
6,CC(C)(C(=O)Nc1cnc2ccccc2c1)S(=O)(=O)c1ccc(F)cc1,> 2000

# Tested on: not listed separately
# Test: AUC (0 to infinity) in Sprague-Dawley rat at 10 mg/kg, po
# Type: ADME, organism-based
# Set-up: time infinity, dose 10 mg/kg, route oral
# Conditions: plasma
# Outline: as §1
row,SMILES,AUC(0-inf) [ng·h/mL]
1,CC(C)(C(=O)Nc1ccc(Cl)c(C(F)(F)F)c1)S(=O)(=O)c1ccc(Cl)cc1,9680
2,Cn1nc(C(C)(C)C)cc1NC(=O)C(C)(C)S(=O)(=O)c1ccc(Cl)cc1,3570

# Molecular target: T2, Cannabinoid receptor 2
# Test: Agonist activity at human CB2 receptor expressed in CHO cells assessed as suppression of forskolin-stimulated cAMP accumulation
# Type: functional, cell-based
# Conditions: not given
# Outline: as §6
row,SMILES,EC50 [nM]
1,CC(C)(C(=O)Nc1ccc(Cl)c(C(F)(F)F)c1)S(=O)(=O)c1ccc(Cl)cc1,5
2,Cn1nc(C(C)(C)C)cc1NC(=O)C(C)(C)S(=O)(=O)c1ccc(Cl)cc1,25
3,CC(C)(C(=O)Nc1ccc(C(F)(F)F)cc1)S(=O)(=O)c1ccc(Cl)cc1,57
4,CC(C)(C(=O)Nc1cnc2ccccc2c1)S(=O)(=O)c1ccc(Cl)cc1,13
5,CC(C)(C(=O)Nc1ccc(Cl)c(-c2ccco2)c1)S(=O)(=O)c1ccc(Cl)cc1,5
6,CC(C)(C(=O)Nc1cnc2ccccc2c1)S(=O)(=O)c1ccc(F)cc1,33

# Molecular target: T2, Cannabinoid receptor 2
# Test: Agonist activity at human CB2 receptor expressed in CHO cells assessed as suppression of forskolin-stimulated cAMP accumulation relative to control
# Type: functional, cell-based
# Conditions: not given
# Outline: as §2
row,SMILES,Emax [%]
1,CC(C)(C(=O)Nc1ccc(Cl)c(C(F)(F)F)c1)S(=O)(=O)c1ccc(Cl)cc1,96
2,Cn1nc(C(C)(C)C)cc1NC(=O)C(C)(C)S(=O)(=O)c1ccc(Cl)cc1,92
3,CC(C)(C(=O)Nc1ccc(C(F)(F)F)cc1)S(=O)(=O)c1ccc(Cl)cc1,93
4,CC(C)(C(=O)Nc1cnc2ccccc2c1)S(=O)(=O)c1ccc(Cl)cc1,93
5,CC(C)(C(=O)Nc1ccc(Cl)c(-c2ccco2)c1)S(=O)(=O)c1ccc(Cl)cc1,101
6,CC(C)(C(=O)Nc1cnc2ccccc2c1)S(=O)(=O)c1ccc(F)cc1,97

# Tested on: not listed separately
# Test: Protein binding in human plasma
# Type: ADME, cell-free
# Conditions: read-out: PPB (converted)
row,SMILES,fraction unbound
1,CC(C)(C(=O)Nc1ccc(Cl)c(C(F)(F)F)c1)S(=O)(=O)c1ccc(Cl)cc1,0.002
2,Cn1nc(C(C)(C)C)cc1NC(=O)C(C)(C)S(=O)(=O)c1ccc(Cl)cc1,0.064

# Tested on: not listed separately
# Test: Cmax in Sprague-Dawley rat at 10 mg/kg, po
# Type: ADME, organism-based
# Set-up: dose 10 mg/kg, route oral
# Conditions: in vivo
# Outline: as §1
row,SMILES,Cmax [ng/mL]
1,CC(C)(C(=O)Nc1ccc(Cl)c(C(F)(F)F)c1)S(=O)(=O)c1ccc(Cl)cc1,560
2,Cn1nc(C(C)(C)C)cc1NC(=O)C(C)(C)S(=O)(=O)c1ccc(Cl)cc1,971

# Molecular target: T1, Cannabinoid receptor 1
# Test: Agonist activity at human CB1 receptor expressed in SF9 cells assessed as inhibition of CP-55940-stimulated GTP binding
# Conditions: not given
# Outline: as §4
row,SMILES,EC50 [nM]
1,CC(C)(C(=O)Nc1ccc(Cl)c(C(F)(F)F)c1)S(=O)(=O)c1ccc(Cl)cc1,700000
2,Cn1nc(C(C)(C)C)cc1NC(=O)C(C)(C)S(=O)(=O)c1ccc(Cl)cc1,223000
3,CC(C)(C(=O)Nc1ccc(C(F)(F)F)cc1)S(=O)(=O)c1ccc(Cl)cc1,> 10000
4,CC(C)(C(=O)Nc1cnc2ccccc2c1)S(=O)(=O)c1ccc(Cl)cc1,1680
5,CC(C)(C(=O)Nc1ccc(Cl)c(-c2ccco2)c1)S(=O)(=O)c1ccc(Cl)cc1,96
6,CC(C)(C(=O)Nc1cnc2ccccc2c1)S(=O)(=O)c1ccc(F)cc1,2780

# Tested on: not listed separately
# Test: Protein binding in rat plasma
# Type: ADME, cell-free
# Conditions: read-out: PPB (converted)
row,SMILES,fraction unbound
1,CC(C)(C(=O)Nc1ccc(Cl)c(C(F)(F)F)c1)S(=O)(=O)c1ccc(Cl)cc1,0.003
2,Cn1nc(C(C)(C)C)cc1NC(=O)C(C)(C)S(=O)(=O)c1ccc(Cl)cc1,0.06

# Molecular target: T1, Cannabinoid receptor 1
# Test: Agonist activity at human CB1 receptor expressed in SF9 cells assessed as inhibition of CP-55940-stimulated GTP binding relative to control
# Conditions: not given
# Outline: as §3
row,SMILES,Emax [%]
1,CC(C)(C(=O)Nc1ccc(Cl)c(C(F)(F)F)c1)S(=O)(=O)c1ccc(Cl)cc1,22
2,Cn1nc(C(C)(C)C)cc1NC(=O)C(C)(C)S(=O)(=O)c1ccc(Cl)cc1,37
3,CC(C)(C(=O)Nc1ccc(C(F)(F)F)cc1)S(=O)(=O)c1ccc(Cl)cc1,14
4,CC(C)(C(=O)Nc1cnc2ccccc2c1)S(=O)(=O)c1ccc(Cl)cc1,47
5,CC(C)(C(=O)Nc1ccc(Cl)c(-c2ccco2)c1)S(=O)(=O)c1ccc(Cl)cc1,82
6,CC(C)(C(=O)Nc1cnc2ccccc2c1)S(=O)(=O)c1ccc(F)cc1,22

# Tested on: not listed separately
# Test: Intrinsic clearance in rat liver microsomes
# Type: ADME, Microsome
# Conditions: not given
row,SMILES,microsomal CLint [µL/min/mg]
1,CC(C)(C(=O)Nc1ccc(Cl)c(C(F)(F)F)c1)S(=O)(=O)c1ccc(Cl)cc1,14
2,Cn1nc(C(C)(C)C)cc1NC(=O)C(C)(C)S(=O)(=O)c1ccc(Cl)cc1,20

# Tested on: not listed separately
# Test: Volume of distribution at steady state in Sprague-Dawley rat at 0.5 mg/kg, iv
# Type: ADME, organism-based
# Set-up: dose 0.5 mg/kg, route intravenous
# Conditions: in vivo, read-out: Vdss
# Outline: as §5
row,SMILES,Vd [L/kg]
1,CC(C)(C(=O)Nc1ccc(Cl)c(C(F)(F)F)c1)S(=O)(=O)c1ccc(Cl)cc1,9.3
2,Cn1nc(C(C)(C)C)cc1NC(=O)C(C)(C)S(=O)(=O)c1ccc(Cl)cc1,2

# Tested on: not listed separately
# Test: Clearance in Sprague-Dawley rat at 0.5 mg/kg, iv
# Type: ADME, organism-based
# Set-up: dose 0.5 mg/kg, route intravenous
# Conditions: in vivo
# Outline: as §5
row,SMILES,clearance [mL/min/kg]
1,CC(C)(C(=O)Nc1ccc(Cl)c(C(F)(F)F)c1)S(=O)(=O)c1ccc(Cl)cc1,9
2,Cn1nc(C(C)(C)C)cc1NC(=O)C(C)(C)S(=O)(=O)c1ccc(Cl)cc1,20

# Tested on: not listed separately
# Test: Intrinsic clearance in human liver microsomes
# Type: ADME, Microsome
# Conditions: not given
row,SMILES,microsomal CLint [µL/min/mg]
1,CC(C)(C(=O)Nc1ccc(Cl)c(C(F)(F)F)c1)S(=O)(=O)c1ccc(Cl)cc1,14
2,Cn1nc(C(C)(C)C)cc1NC(=O)C(C)(C)S(=O)(=O)c1ccc(Cl)cc1,14
